According to ChEMBL document CHEMBL4715736, “Identification of anticancer agents based on the thieno[2,3-b]pyridine and 1H-pyrazole molecular scaffolds” (2016):

How the values were obtained:
Type in all cases: functional
Settings in all cases: read-out: Activity
IGROV-1 = assay: Growth inhibition of human IGROV-1 cells assessed as cell growth at 10 uM incubated for 48 hrs by sulforhodamine B assay relative to control
Procedure, shortened: (§1)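 Submitted to the NCI Developmental Therapeutics Program for the NCI60 human tumour cell line panel. First screen at a single 10 µM concentration. Read-out is growth relative to untreated control cells set at 100%.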

RPMI-8226 = assay: Growth inhibition of human RPMI-8226 cells assessed as cell growth at 10 uM incubated for 48 hrs by sulforhodamine B assay relative to control
Procedure, shortened: (§2)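 Run by the NCI Developmental Therapeutics Program as part of its 60-line human tumour panel. Each compound tested at a single 10 µM dose. Growth expressed as % relative to untreated control cells (100%).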

NCI-H23 = assay: Growth inhibition of human NCI-H23 cells assessed as cell growth at 10 uM incubated for 48 hrs by sulforhodamine B assay relative to control; procedure, shortened: as §1
DU-145 = assay: Growth inhibition of human DU-145 cells assessed as cell growth at 10 uM incubated for 48 hrs by sulforhodamine B assay relative to control
Procedure, shortened: (§3)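 NCI Developmental Therapeutics Program NCI60 panel. Compounds that were active in the 10 µM one-dose screen went on to dose–response testing. Growth at each concentration is expressed relative to untreated control (100%). GI50 (concentration giving 50% of maximal inhibition of proliferation) and TGI (concentration giving total growth inhibition) were derived from the curves.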

SF-539 = assay: Growth inhibition of human SF-539 cells assessed as cell growth at 10 uM incubated for 48 hrs by sulforhodamine B assay relative to control; procedure, shortened: as §2
UO-31 = assay: Growth inhibition of human UO-31 cells assessed as cell growth at 10 uM incubated for 48 hrs by sulforhodamine B assay relative to control; procedure, shortened: as §2
CCRF-CEM = assay: Growth inhibition of human CCRF-CEM cells assessed as cell growth at 10 uM incubated for 48 hrs by sulforhodamine B assay relative to control; procedure, shortened: as §3
A498 = assay: Growth inhibition of human A498 cells assessed as cell growth at 10 uM incubated for 48 hrs by sulforhodamine B assay relative to control; procedure, shortened: as §3
MDA-MB-231 = assay: Growth inhibition of human MDA-MB-231 cells assessed as cell growth at 10 uM incubated for 48 hrs by sulforhodamine B assay relative to control; procedure, shortened: as §1
OVCAR-5 = assay: Growth inhibition of human OVCAR-5 cells assessed as cell growth at 10 uM incubated for 48 hrs by sulforhodamine B assay relative to control; procedure, shortened: as §2
SNB-19 = assay: Growth inhibition of human SNB-19 cells assessed as cell growth at 10 uM incubated for 48 hrs by sulforhodamine B assay relative to control; procedure, shortened: as §2
OVCAR-3 = assay: Growth inhibition of human OVCAR-3 cells assessed as cell growth at 10 uM incubated for 48 hrs by sulforhodamine B assay relative to control; procedure, shortened: as §2
RXF 393 = assay: Growth inhibition of human RXF 393 cells assessed as cell growth at 10 uM incubated for 48 hrs by sulforhodamine B assay relative to control; procedure, shortened: as §2
MDA-MB-435 = assay: Growth inhibition of human MDA-MB-435 cells assessed as cell growth at 10 uM incubated for 48 hrs by sulforhodamine B assay relative to control; procedure, shortened: as §1
A549 = assay: Growth inhibition of human A549/ATCC cells assessed as cell growth at 10 uM incubated for 48 hrs by sulforhodamine B assay relative to control; procedure, shortened: as §3
OVCAR-8 = assay: Growth inhibition of human OVCAR-8 cells assessed as cell growth at 10 uM incubated for 48 hrs by sulforhodamine B assay relative to control; procedure, shortened: as §2
MOLT-4 = assay: Growth inhibition of human MOLT-4 cells assessed as cell growth at 10 uM incubated for 48 hrs by sulforhodamine B assay relative to control; procedure, shortened: as §1
T47D = assay: Growth inhibition of human T47D cells assessed as cell growth at 10 uM incubated for 48 hrs by sulforhodamine B assay relative to control; procedure, shortened: as §2
HCC 2998 = assay: Growth inhibition of human HCC 2998 cells assessed as cell growth at 10 uM incubated for 48 hrs by sulforhodamine B assay relative to control; procedure, shortened: as §3
UACC-257 = assay: Growth inhibition of human UACC-257 cells assessed as cell growth at 10 uM incubated for 48 hrs by sulforhodamine B assay relative to control; procedure, shortened: as §2
UACC-62 = assay: Growth inhibition of human UACC-62 cells assessed as cell growth at 10 uM incubated for 48 hrs by sulforhodamine B assay relative to control; procedure, shortened: as §2
M14 = assay: Growth inhibition of human M14 cells assessed as cell growth at 10 uM incubated for 48 hrs by sulforhodamine B assay relative to control; procedure, shortened: as §1
HOP-92 = assay: Growth inhibition of human HOP-92 cells assessed as cell growth at 10 uM incubated for 48 hrs by sulforhodamine B assay relative to control; procedure, shortened: as §1
SK-MEL-5 = assay: Growth inhibition of human SK-MEL-5 cells assessed as cell growth at 10 uM incubated for 48 hrs by sulforhodamine B assay relative to control; procedure, shortened: as §2
SN12C = assay: Growth inhibition of human SN12C cells assessed as cell growth at 10 uM incubated for 48 hrs by sulforhodamine B assay relative to control; procedure, shortened: as §2
KM12 = assay: Growth inhibition of human KM12 cells assessed as cell growth at 10 uM incubated for 48 hrs by sulforhodamine B assay relative to control; procedure, shortened: as §1
MDA-MB-468 = assay: Growth inhibition of human MDA-MB-468 cells assessed as cell growth at 10 uM incubated for 48 hrs by sulforhodamine B assay relative to control; procedure, shortened: as §1
SF-295 = assay: Growth inhibition of human SF-295 cells assessed as cell growth at 10 uM incubated for 48 hrs by sulforhodamine B assay relative to control; procedure, shortened: as §2
HOP-62 = assay: Growth inhibition of human HOP-62 cells assessed as cell growth at 10 uM incubated for 48 hrs by sulforhodamine B assay relative to control; procedure, shortened: as §1
Malme-3M = assay: Growth inhibition of human Malme-3M cells assessed as cell growth at 10 uM incubated for 48 hrs by sulforhodamine B assay relative to control; procedure, shortened: as §1
786-0 = assay: Growth inhibition of human 786-0 cells assessed as cell growth at 10 uM incubated for 48 hrs by sulforhodamine B assay relative to control; procedure, shortened: as §3
U-251 = assay: Growth inhibition of human U-251 cells assessed as cell growth at 10 uM incubated for 48 hrs by sulforhodamine B assay relative to control; procedure, shortened: as §2
HL-60(TB) = assay: Growth inhibition of human HL-60(TB) cells assessed as cell growth at 10 uM incubated for 48 hrs by sulforhodamine B assay relative to control
Procedure, shortened: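 Screened by the NCI Developmental Therapeutics Program on its panel of 60 human tumour cell lines. Compounds were first tested at a single 10 µM dose, and compounds active there went to dose-response curves. Growth is expressed relative to untreated control (100%). GI50 (50% of maximal proliferation inhibition) and TGI (total growth inhibition) were derived from the dose-response data.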

LOX IMVI = assay: Growth inhibition of human LOX IMVI cells assessed as cell growth at 10 uM incubated for 48 hrs by sulforhodamine B assay relative to control; procedure, shortened: as §1

SMILES	growth at 10 µM (IGROV-1)	growth at 10 µM (RPMI-8226)	growth at 10 µM (NCI-H23)	growth at 10 µM (DU-145)	growth at 10 µM (SF-539)	growth at 10 µM (UO-31)	growth at 10 µM (CCRF-CEM)	growth at 10 µM (A498)	growth at 10 µM (MDA-MB-231)	growth at 10 µM (OVCAR-5)	growth at 10 µM (SNB-19)	growth at 10 µM (OVCAR-3)	growth at 10 µM (RXF 393)	growth at 10 µM (MDA-MB-435)	growth at 10 µM (A549)	growth at 10 µM (OVCAR-8)	growth at 10 µM (MOLT-4)	growth at 10 µM (T47D)	growth at 10 µM (HCC 2998)	growth at 10 µM (UACC-257)	further results
CC1(C)CCc2cc(-c3ccn(S(=O)(=O)c4ccccc4)n3)ccc2O1	96.4%	59.5%	75.5%	85.6%	92.8%	63.6%	65.6%	65.4%	104%	89.7%	94.1%	81.4%	81.7%	79%	77.6%	84.3%	61.5%	50.5%	83.2%	82.7%	growth at 10 µM (UACC-62): 73.3%; growth at 10 µM (M14): 61%; growth at 10 µM (HOP-92): 60%; growth at 10 µM (SK-MEL-5): 75.7%; growth at 10 µM (SN12C): 98.8%; growth at 10 µM (KM12): 71.5%; growth at 10 µM (MDA-MB-468): 54.6%; growth at 10 µM (SF-295): 81.4%; growth at 10 µM (HOP-62): 108%; growth at 10 µM (Malme-3M): 99.3%; growth at 10 µM (786-0): 74.5%; growth at 10 µM (U-251): 72.3%; growth at 10 µM (HL-60(TB)): 89.4%; growth at 10 µM (LOX IMVI): 85.2%
COc1ccc(S(=O)(=O)n2ccc(-c3ccc4c(c3)CCC(C)(C)O4)n2)cc1OC	84.3%	59%	56%	82.6%	97.2%	68.5%	82.2%	52.8%	82.5%	105%	87.4%	70.9%	75.1%	79.6%	67.1%	74.6%	63.8%	43.7%	78.9%	57.1%	growth at 10 µM (UACC-62): 63.9%; growth at 10 µM (M14): 81.9%; growth at 10 µM (HOP-92): 58.3%; growth at 10 µM (SK-MEL-5): 28.2%; growth at 10 µM (SN12C): 83.1%; growth at 10 µM (KM12): 71.4%; growth at 10 µM (MDA-MB-468): 28.4%; growth at 10 µM (SF-295): 63%; growth at 10 µM (HOP-62): 112%; growth at 10 µM (Malme-3M): 114%; growth at 10 µM (786-0): 79.4%; growth at 10 µM (U-251): 79.5%; growth at 10 µM (HL-60(TB)): 94.7%; growth at 10 µM (LOX IMVI): 76.7%
